ChEMBL document CHEMBL1770114, “Triamino pyrimidines and pyridines as histamine H(4) receptor modulators” (Bioorg Med Chem Lett, 2011)

Experiments:
Histamine H4 receptor [1] = target: T1, Histamine H4 receptor (Homo sapiens, UniProt Q9H3N8); test: Displacement of [3H]histamine from human histamine H4 receptor
Histamine H4 receptor [2] = target: T1, Histamine H4 receptor; test: Agonist activity at human histamine H4 receptor expressed in human SK-N-MC cells assessed as effect on forskolin-induced cAMP accumulation after 6 hrs; assay type: functional, cell-based
Procedure, shortened: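 SK-N-MC cells with CRE-driven β-galactosidase reporter. Compound added to medium for 10 min at room temperature, then forskolin (5 µM final), 6 h at 37 °C. Chlorophenol red β-D-galactopyranoside substrate read at A570. α set against histamine (full agonist) = 1.0.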

Histamine H4 receptor [3] = target: T1, Histamine H4 receptor; test: Agonist activity at human histamine H4 receptor expressed in human SK-N-MC cells assessed as effect on forskolin-induced cAMP accumulation after 6 hrs relative to histamine; assay type: functional, cell-based
Procedure, shortened: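 SK-N-MC cells expressing human H4 receptor with a cAMP-responsive-element β-galactosidase reporter. Compound incubated 10 min at room temperature, then forskolin (5 µM final), then 6 h at 37 °C. Cells frozen overnight at -40 °C, lysed in phosphate buffer pH 8, chlorophenolred β-D-galactopyranoside substrate added, absorbance read at 570 nm. α calculated relative to histamine (full agonist) set as 1.0.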

Histamine H4 receptor [4] = target: T1, Histamine H4 receptor; test: Antagonist activity at human histamine H4 receptor expressed in human SK-N-MC cells assessed as inhibition of forskolin-stimulated cAMP accumulation after 6 hrs; assay type: functional, cell-based; settings: read-out: pA2 (converted)
Procedure, shortened: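 pA2 format on SK-N-MC cells carrying a CRE-controlled β-galactosidase reporter. Cells were preincubated with compound for 10 min, then with histamine agonist for 10 min, then forskolin was added, followed by 6 h at 37 °C. Lysis used phosphate/Mg/Mn buffer at pH 8 with Triton X-100 and β-mercaptoethanol. Chlorophenol red β-D-galactopyranoside turnover was read at 570 nm.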

T1 sequence (Q9H3N8 whole entry): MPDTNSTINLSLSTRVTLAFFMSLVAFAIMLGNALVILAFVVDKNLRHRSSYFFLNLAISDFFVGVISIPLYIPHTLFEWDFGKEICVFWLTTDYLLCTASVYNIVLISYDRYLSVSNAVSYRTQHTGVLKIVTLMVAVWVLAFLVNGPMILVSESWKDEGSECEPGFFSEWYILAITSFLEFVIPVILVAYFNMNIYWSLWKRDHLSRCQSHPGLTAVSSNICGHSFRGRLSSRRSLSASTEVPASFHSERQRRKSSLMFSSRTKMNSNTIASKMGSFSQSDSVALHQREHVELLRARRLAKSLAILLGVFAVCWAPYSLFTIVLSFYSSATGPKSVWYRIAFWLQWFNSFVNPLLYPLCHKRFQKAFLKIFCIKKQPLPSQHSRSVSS

SMILES	Ki (Histamine H4 receptor [1]) [nM]	EC50 (Histamine H4 receptor [2]) [nM]	Alpha max (Histamine H4 receptor [3])	Kb (Histamine H4 receptor [4]) [nM]
CN[C@@H]1CCN(c2cc(N(C)C(C)C)nc(N)n2)C1	51			
CC(C)N(C)c1cc(N2CCN(C)CC2)cc(N)n1	189			
CN[C@@H]1CCN(c2cc(NCCO)nc(N)n2)C1	44			
CN1CCN(c2cc(NCCO)nc(N)n2)CC1	25			
CN1CCN(c2cc(NC3CCCC3)nc(N)n2)CC1	1	101	0.46	
CN[C@@H]1CCN(c2cc(NC3CCCC3)nc(N)n2)C1	9	> 10000		0.398
CN[C@@H]1CCN(c2cc(NCc3ccccc3)nc(N)n2)C1	58			
CN[C@@H]1CCN(c2cc(N)nc(N(C)C(C)C)c2)C1	29			
CN[C@@H]1CCN(c2cc(N)nc(N3CCCC3)c2)C1	77	> 10000		15.8
CC(C)Nc1cc(N2CCN(C)CC2)nc(N)n1	3	12	0.57	
CN1CCN(c2cc(N)nc(NCc3ccccc3)c2)CC1	148			
CN1CCN(c2cc(N)nc(N3CCCC3)n2)CC1	132			
CC(C)CNc1cc(N2CCN(C)CC2)nc(N)n1	2	> 10000		1.26
CN[C@@H]1CCN(c2cc(N)nc(NCc3ccccc3)n2)C1	69			
CN1CCN(c2cc(N)nc(NCC(C)(C)C)c2)CC1	0.3			
CN1CCN(c2cc(N)nc(NC3CCCC3)c2)CC1	3	11	0.73	
Nc1nc(N2CCCC2)cc(N2CC[C@@H](N)C2)n1	64			
CN1CCN(c2cc(N)nc(NCCO)n2)CC1	1160			
Nc1nc(N2CCCC2)cc(N2CCNCC2)n1	8	> 10000		
CC(C)N(C)c1nc(N)cc(N2CCN(C)CC2)n1	853			
CC(C)Nc1nc(N)cc(N2CCN(C)CC2)n1	162			
CN[C@@H]1CCN(c2cc(N)nc(N3CCCC3)n2)C1	127			
CN[C@@H]1CCN(c2cc(N)nc(NCc3ccccc3)c2)C1	50			

SMILES	Ki (Histamine H4 receptor [1]) [nM]	EC50 (Histamine H4 receptor [2]) [nM]	Alpha max (Histamine H4 receptor [3])	Kb (Histamine H4 receptor [4]) [nM]
CN[C@@H]1CCN(c2cc(N)nc(NC(C)C)c2)C1	3	> 10000		1.58
CN[C@@H]1CCN(c2cc(N)nc(NCC(C)C)c2)C1	0.2	> 10000		1.58
CN[C@@H]1CCN(c2cc(N)nc(NCCO)n2)C1	255			
CN[C@@H]1CCN(c2cc(N)nc(NCC(C)(C)C)c2)C1	0.04			
CC(C)CNc1nc(N)cc(N2CCN(C)CC2)n1	15	86	0.71	
CN1CCN(c2cc(N)nc(N3CCCC3)c2)CC1	100	> 10000		20
CN[C@@H]1CCN(c2cc(N)nc(NC(C)C)n2)C1	6	> 10000		12.6
CN1CCN(c2cc(N)nc(NCc3ccccc3)n2)CC1	1080			
CC(C)Nc1cc(N2CCN(C)CC2)cc(N)n1	28	533	0.6	
CN[C@@H]1CCN(c2cc(N)nc(N(C)C(C)C)n2)C1	140			
CN[C@@H]1CCN(c2cc(NC(C)C)nc(N)n2)C1	3	> 10000		10
CN1CCN(c2cc(NCc3ccccc3)nc(N)n2)CC1	20			
CN1CCN(c2cc(N3CCCC3)nc(N)n2)CC1	6	> 10000		2
CN[C@@H]1CCN(c2cc(N)nc(NCC(C)C)n2)C1	1	> 10000		1.58
Nc1nc(N2CCCC2)cc(N2CC3CCCNC3C2)n1 (racemic)	40			
CN[C@@H]1CCN(c2cc(N)nc(NC3CCCC3)c2)C1	0.9	> 10000		
CN[C@@H]1CCN(c2cc(N3CCCC3)nc(N)n2)C1	36	> 10000		7.94
CC(C)N(C)c1cc(N2CCN(C)CC2)nc(N)n1	24	> 10000		
CN[C@H]1CCN(c2cc(N3CCCC3)nc(N)n2)C1	83			
CN[C@@H]1CCN(c2cc(N)nc(NC3CCCC3)n2)C1	6	> 10000		12.6
CN1CCN(c2cc(N)nc(NC3CCCC3)n2)CC1	10	16	0.63	
CC(C)CNc1cc(N2CCN(C)CC2)cc(N)n1	2	50	0.51	
